Test results as given in paper PMC3042036 (Pharmacological research : the official journal of the …, 2010).

Columns and labels:
[1] = Plasma and brain compound concentrations after i.p. administration to mice; format: in vivo, mice (B6C3F1); settings: for Brain drug level / Plasma drug level / B/P (Brain-to-Plasma ratio): mice; for B/P (Brain-to-Plasma ratio): total drug; for concentration at 2 h / Kp at 2 h: 5 mg/kg
Summary of the method: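 Male B6C3F1 mice are dosed i.p. with test compound in DMSO. Brains are sonicated in 10 mM ammonium acetate, pH 5.7 (1:2 w/v). Plasma comes from blood collected with EDTA and spun 10 min at 4500g, 4°C. Each 50 μl aliquot is precipitated with 0.2 ml acetonitrile and spun at 15,000g. Supernatants are quantified by LC-MS/MS.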

[2] = molecular target: T1, Pgp (human MDR1) in MDCK-MDR cells (Homo sapiens, UniProt P08183); assay: MDCK-MDR bi-directional permeability assay; settings: 5 μM test compound; for Papp (A-B) / Papp (B-A): pH 7.4
[3] = test system: optic nerve (ON) acetyl-tubulin; assay: Optic nerve acetyl-tubulin ELISA after administration to mice; format: in vivo, mice (B6C3F1); settings: 1, 3 and 10 mg/kg i.p., 16 hours after dosing
Summary of the method: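 Male B6C3F1 mice (2–3 months, n=3/treatment) get a single i.p. dose of test compound in DMSO, volume scaled to body weight. Optic nerves are taken 16 hours later and sonicated 1:5 w/v in RIPA with inhibitors. Acetyl-tubulin is measured by α-tubulin-capture/HRP-acetyl-tubulin ELISA at 450 nm, using duplicate serial inputs. Values are read off a vehicle-control input curve and normalized to vehicle mice.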

[4] = test system: Tg mice that express human tau; settings: cited from earlier work
brain acetyl-tubulin = assay: Brain acetyl-tubulin ELISA after administration to mice; format: in vivo, mice (B6C3F1); settings: for Brain acetyl-tubulin relative to vehicle: 16 hours after dosing
Summary of the method: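 Young male B6C3F1 mice (2–3 months) get a single i.p. dose of test compound in DMSO (~40 μl, scaled to body weight), n=3–6 per group. Brain hemispheres are sonicated 1:5 w/v in RIPA with protease inhibitors and trichostatin A. Sandwich ELISA uses 12G10 α-tubulin capture and HRP-acetyl-tubulin detection at 450 nm. Inputs run from 60 to 2.2 ng/μl in duplicate and are fit to the vehicle input curve.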

[5] = test system: acetyl-tubulin in PC12 cells; assay: Acetyl-tubulin levels in PC12 cells; format: cell-based; settings: 24 hours treatment, increasing concentrations
[6] = molecular target: T1, Pgp (human MDR1) in MDCK-MDR cells; assay: Inhibition of Pgp-mediated transport of digoxin in MDCK-MDR cells; settings: 10 μM digoxin + 5 μM test compound
P-gp (human MDR1) = P-gp (human MDR1) (Homo sapiens, UniProt P08183); assay: MDCK-MDR bi-directional permeability assay; settings: dog, MDCK-MDR1, pH 7.4
[7] = male, B6C3F1, mouse, plasma, ip
[8] = male, B6C3F1, mouse, brain, ip, 10 mg/kg
[9] = male, B6C3F1, mouse, brain/plasma, ip
[10] = male, B6C3F1, mouse, brain, intraperitoneal, 3 mg/kg

Chain of P-gp (human MDR1) (P08183 whole entry): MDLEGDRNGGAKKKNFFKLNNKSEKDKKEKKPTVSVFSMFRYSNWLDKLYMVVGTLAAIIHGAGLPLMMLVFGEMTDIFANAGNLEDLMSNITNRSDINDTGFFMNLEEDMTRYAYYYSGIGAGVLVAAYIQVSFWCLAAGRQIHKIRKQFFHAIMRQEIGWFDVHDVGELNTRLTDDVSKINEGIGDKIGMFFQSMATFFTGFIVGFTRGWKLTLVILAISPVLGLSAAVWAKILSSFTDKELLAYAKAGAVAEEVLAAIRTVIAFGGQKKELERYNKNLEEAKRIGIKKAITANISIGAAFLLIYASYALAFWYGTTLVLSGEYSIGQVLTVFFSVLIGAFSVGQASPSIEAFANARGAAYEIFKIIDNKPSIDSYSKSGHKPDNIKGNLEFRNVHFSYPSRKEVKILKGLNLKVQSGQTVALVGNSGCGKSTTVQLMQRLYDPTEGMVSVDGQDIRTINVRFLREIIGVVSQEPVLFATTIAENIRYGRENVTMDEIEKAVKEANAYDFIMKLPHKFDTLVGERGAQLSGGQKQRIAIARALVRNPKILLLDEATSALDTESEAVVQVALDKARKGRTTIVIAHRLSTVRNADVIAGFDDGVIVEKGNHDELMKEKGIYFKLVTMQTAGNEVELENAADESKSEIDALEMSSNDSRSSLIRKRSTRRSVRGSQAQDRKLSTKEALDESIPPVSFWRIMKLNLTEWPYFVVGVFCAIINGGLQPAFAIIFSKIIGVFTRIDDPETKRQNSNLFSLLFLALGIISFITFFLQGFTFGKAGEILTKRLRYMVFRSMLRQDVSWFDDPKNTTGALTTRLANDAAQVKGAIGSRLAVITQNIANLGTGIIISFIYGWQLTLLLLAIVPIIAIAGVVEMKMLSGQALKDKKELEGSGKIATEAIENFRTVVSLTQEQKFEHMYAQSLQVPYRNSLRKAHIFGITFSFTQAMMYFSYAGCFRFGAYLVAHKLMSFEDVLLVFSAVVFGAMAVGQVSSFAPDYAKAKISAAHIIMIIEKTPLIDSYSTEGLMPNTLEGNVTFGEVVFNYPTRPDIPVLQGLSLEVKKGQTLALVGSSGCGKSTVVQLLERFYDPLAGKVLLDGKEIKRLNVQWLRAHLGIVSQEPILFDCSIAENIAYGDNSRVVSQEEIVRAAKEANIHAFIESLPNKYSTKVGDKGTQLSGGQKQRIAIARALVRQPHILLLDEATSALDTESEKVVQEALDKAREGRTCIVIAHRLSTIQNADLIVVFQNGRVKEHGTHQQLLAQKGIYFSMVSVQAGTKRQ
T1 sequence (P08183 whole entry): as above

C/C1=C/C[C@@H](/C(C)=C/c2csc(CO)n2)OC(=O)C[C@H](O)C(C)(C)C(=O)[C@H](C)[C@@H](O)[C@@H](C)/C=C/C1 [CNDR-88]
Brain drug level ([1]; i.p. 5 mg/kg, 2 hours): 30 ng/g | Plasma drug level ([1]; i.p. 5 mg/kg, 2 hours): 0.012 µg/mL | B/P (Brain-to-Plasma ratio) ([1]; i.p. 5 mg/kg, 2 hours): 2.6 | Brain drug level ([1]; i.p. 10 mg/kg, 24 hours): 45 ng/g | Plasma drug level ([1]; i.p. 10 mg/kg, 24 hours): 0.0061 µg/mL | B/P (Brain-to-Plasma ratio) ([1]; i.p. 10 mg/kg, 24 hours): 7.3 | Papp (A-B) [2]: 0.8 10^−6 cm/s | Papp (B-A) [2]: 58.6 10^−6 cm/s | ON acetyl-tubulin relative to vehicle (in words) [3]: neither CNDR-86 nor CNDR-88 elicited a change at any dose

CC(=O)O[C@H]1C(=O)[C@@]2(C)[C@H]([C@H](OC(=O)c3ccccc3)[C@]3(O)C[C@H](OC(=O)[C@H](O)[C@@H](NC(=O)c4ccccc4)c4ccccc4)C(C)=C1C3(C)C)[C@]1(OC(C)=O)CO[C@@H]1C[C@@H]2O [Paclitaxel, reference compound]
concentration at 2 h ([1]; male, B6C3F1, mouse, brain, ip): 85 ng/g | concentration at 2 h [1, 7]: 1.29 µg/mL | B/P (Brain-to-Plasma ratio) ([1]; i.p. 5 mg/kg, 2 hours): 0.07 | Effect in Tg mice that over-express human tau ([4]; drug absorption at peripheral neuromuscular junctions): increased MT density and marked improvement in motor function

C/C1=C/C[C@@H](/C(C)=C/c2csc(CO)n2)OC(=O)C[C@H](O)C(C)(C)C(=O)[C@H](C)[C@@H](O)[C@@H](C)CCC1 [CNDR-89, 12,13-desoxy-epothilone F]
Brain drug level ([1]; i.p. 5 mg/kg, 2 hours): 24 ng/g | Plasma drug level ([1]; i.p. 5 mg/kg, 2 hours): 0.0068 µg/mL | B/P (Brain-to-Plasma ratio) ([1]; i.p. 5 mg/kg, 2 hours): 3.5 | Brain drug level ([1]; i.p. 10 mg/kg, 24 hours): 13 ng/g | Plasma drug level ([1]; i.p. 10 mg/kg, 24 hours): BLD | Brain acetyl-tubulin relative to vehicle (brain acetyl-tubulin; 3 mg/kg i.p.): increase of acetyl-tubulin relative to vehicle | Brain acetyl-tubulin relative to vehicle (brain acetyl-tubulin; 10 mg/kg i.p.): no effect | Papp (A-B) [2]: 2.3 10^−6 cm/s | Papp (B-A) [2]: 63 10^−6 cm/s | ON acetyl-tubulin relative to vehicle (in words) [3]: only resulted in an increase of the stabilized MT biomarker at 10 mg/kg

C/C(=C\c1csc(C)n1)[C@@H]1C[C@@H]2O[C@]2(C)CCC[C@H](C)[C@H](O)[C@@H](C)C(=O)C(C)(C)[C@@H](O)CC(=O)N1 [CNDR-90, ixabepilone, reference compound]
concentration at 2 h ([1]; male, B6C3F1, mouse, brain, ip): 142 ng/g | concentration at 24 h [1, 8]: 107 ng/g | Kp at 2 h [1, 9]: 0.4 | Kp at 24 h ([1]; male, B6C3F1, mouse, brain/plasma, ip, 10 mg/kg): 2.6 | concentration at 2 h [1, 7]: 0.319 µg/mL | concentration at 24 h ([1]; male, B6C3F1, mouse, plasma, ip, 10 mg/kg): 0.041 µg/mL

C/C1=C/C[C@@H](/C(C)=C/c2csc(C)n2)OC(=O)C[C@H](O)C(C)(C)C(=O)[C@H](C)[C@@H](O)[C@@H](C)CCC1 [CNDR-66, Epothilone D]
Brain elimination half-life compared with plasma ([1]; full pharmacokinetic analysis, data not shown): far exceeded that observed in the plasma | concentration at 7 days [1, 10]: 8.3 ng/g | concentration at 10 days [1, 10]: 1.8 ng/g | concentration at 2 h ([1]; male, B6C3F1, mouse, brain, ip): 109 ng/g | concentration at 24 h [1, 8]: 64 ng/g | Kp at 2 h [1, 9]: 7.6 | concentration at 2 h [1, 7]: 0.014 µg/mL | Plasma drug level ([1]; i.p. 10 mg/kg, 24 hours): BLD | Amount of acetyl-tubulin in PC12 cells [5]: significant concentration-dependent increase | Brain acetyl-tubulin levels (brain acetyl-tubulin; single 1 mg/kg, 7 days after dosing): significant increase of brain acetyl-tubulin | Brain acetyl-tubulin levels (brain acetyl-tubulin; single 3 mg/kg, 6 and 10 days after dosing): increased acetyl-tubulin levels | Brain acetyl-tubulin levels (brain acetyl-tubulin; single 3 mg/kg, 7 days after dosing): increase of acetyl-tubulin | Brain acetyl-tubulin levels (brain acetyl-tubulin; single 3 mg/kg, 14 days after dosing): statistically insignificant change | Brain acetyl-tubulin levels (brain acetyl-tubulin; single 6 mg/kg, 7 days after dosing, compared with 3 mg/kg): not further increased | Inhibition of Pgp transport of digoxin (in words) [6]: potent inhibitor of Pgp transport | Papp A→B at 2 h, 5 µM (P-gp (human MDR1)): 300 nm/s | Papp B→A at 2 h, 5 µM (P-gp (human MDR1)): 468 nm/s | efflux ratio at 2 h, 5 µM (P-gp (human MDR1)): 1.6 | Efflux Ratio (B-A)/(A-B) [2]: near unity | Effect in Tg mice that express mutant human tau [4]: improve CNS axonal integrity, MT density and cognitive performance | ON acetyl-tubulin relative to vehicle (in words) [3]: elevation of acetyl-tubulin at all doses
